The values below come from ChEMBL document CHEMBL4477254, “Synthesis and biological evaluation of some novel triazole hybrids of curcumin mimics and their selective anticancer activity against breast and prostate cancer cell lines” (Bioorg Med Chem Lett, 2016).

Calls of active or inactive are those of the source. The calls are words filed in the database; no cut-off is given here.

The test system of series [1] is MCF7. Kind of series: Cell cycle arrest in human MCF7 cells assessed as accumulation at G0/G1 phase at 3 uM after 24 hrs by propidium iodide staining based flow cytometry (reference value: 45.67%). Format: functional. Put shortly:
(§1)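 Cells treated 24 h with test compound, MCF-7 at various concentrations and PC-3 at various concentrations; cells harvested, stained with propidium iodide and acquired by flow cytometry for cell cycle phase distribution.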

A short description of series [2]: Half life in liver microsomes (unknown origin) at 5 ug/ml in presence of NADPH by UPLC analysis. The format is ADME, Microsome.
In series [3] the test system is MCF7. Kind of series: Inhibition of colony formation in human MCF7 cells at 3 to 6 uM incubated for 24 hrs measured till day 7 by crystal violet staining based assay. Format: functional, cell-based. Put shortly: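 Cells were treated with a range of concentrations for 24 h. The medium was then replaced with complete medium and cells were grown for 7 days. Colonies were stained with 0.1% crystal violet.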

Series [4] relates to MCF7. Kind of series: Cell cycle arrest in human MCF7 cells assessed as increase in cells at S phase after 24 hrs by propidium iodide staining based flow cytometry. Format: functional. In a few lines:
as §1

Series [5] concerns MCF7. The experiment in a line: Induction of apoptosis in human MCF7 cells assessed as viable cells at 3 uM after 24 hrs by annexin V-FITC/propidium iodide staining based flow cytometry (reference value: 82.63%). The format is functional. The conditions noted are these: MCF7, 24 h, read-out: Activity. Put shortly:
(§2)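 Apoptosis by Annexin V-FITC/PI dual staining: MCF-7 cells treated 24 h at 3, 6 and 9 µM, then harvested, stained and acquired by flow cytometry; early apoptotic = AnnexinV+/PI−, live = AnnexinV−/PI−, necrotic = AnnexinV−/PI+.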

Series [6] relates to MCF7. Kind of series: Induction of apoptosis in human MCF7 cells assessed as early apoptotic cells at 3 uM after 24 hrs by annexin V-FITC/propidium iodide staining based flow cytometry (reference value: 7.36%). The format is functional. In a few lines: as §2
Series [7] deals with MCF7. Kind of series: Cell cycle arrest in human MCF7 cells assessed as accumulation at G0/G1 phase at 9 uM after 24 hrs by propidium iodide staining based flow cytometry (reference value: 45.67%). The format is functional. Put shortly:
as §1

Series [8] concerns MCF7. Kind of series: Induction of apoptosis in human MCF7 cells assessed as early apoptotic cells at 6 uM after 24 hrs by annexin V-FITC/propidium iodide staining based flow cytometry (reference value: 7.36%). The format is functional. Put shortly: as §2
For series [9], the system named is MCF7. The experiment in a line: Induction of apoptosis in human MCF7 cells assessed as increase in early apoptotic cells after 24 hrs by annexin V-FITC/propidium iodide staining based flow cytometry. The format is functional, cell-based. In a few lines:
as §2

Series [10] deals with PC-3. Kind of series: Induction of mitochondrial membrane depolarization in human PC3 cells at 8.8 uM after 24 hrs by JC-1 staining based flow cytometry (reference value: 4.51%). The format is functional.
Series [11] has as its system PC-3. Kind of series: Cell cycle arrest in human PC3 cells assessed as accumulation at G0/G1 phase at 8.8 uM after 24 hrs by propidium iodide staining based flow cytometry (reference value: 72.73%). The format is functional. Put shortly:
as §1

The subject of series [12] is PC-3. Kind of series: Cell cycle arrest in human PC3 cells assessed as accumulation at S phase at 8.8 uM after 24 hrs by propidium iodide staining based flow cytometry (reference value: 25.01%). Format: functional. Put shortly: as §1
Series [13] deals with PC-3. The experiment in a line: Induction of apoptosis in human PC3 cells assessed as decrease in live cells after 24 hrs by annexin V-FITC/propidium iodide staining based flow cytometry. Format: functional, cell-based. Put shortly:
(§3)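 MCF-7 cells exposed to 3, 6 or 9 μM and PC-3 cells to 4.8 or 8.8 μM for 24 h, then harvested and dual-stained with Annexin V-FITC/PI and read by flow cytometry. Gates: live AnnexinV⁻/PI⁻, early apoptotic AnnexinV⁺/PI⁻, necrotic AnnexinV⁻/PI⁺.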

In series [14] the test system is PC-3. The experiment in a line: Decrease in Bcl-2 expression in human PC3 cells at 4.8 to 8.8 uM after 24 hrs by Western blot analysis. The format is functional, cell-based. Put shortly: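 MCF-7 or PC-3 cells treated with compound for 24 h, harvested; PCNA, Bax and Bcl-2 protein expression checked by Western blotting.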
The test system of series [15] is PC-3. The experiment in a line: Induction of apoptosis in human PC3 cells assessed as late apoptotic cells at 8.8 uM after 24 hrs by annexin V-FITC/propidium iodide staining based flow cytometry (reference value: 0.80%). The format is functional. Put shortly:
as §3

The test system of series [16] is PC-3. Kind of series: Induction of apoptosis in human PC3 cells assessed as necrotic cells at 4.8 uM after 24 hrs by annexin V-FITC/propidium iodide staining based flow cytometry (reference value: 2.52%). The format is functional. Put shortly:
as §3

The subject of series [17] is PC-3. Kind of series: Induction of apoptosis in human PC3 cells assessed as early apoptotic cells at 4.8 uM after 24 hrs by annexin V-FITC/propidium iodide staining based flow cytometry (reference value: 4.44%). The format is functional. In a few lines:
as §3

A short description of series [18]: Half life in liver microsomes (unknown origin) at 8 ug/ml in presence of NADPH by UPLC analysis. Format: ADME, Microsome.
For series [19], the system named is PC-3. The experiment in a line: Induction of apoptosis in human PC3 cells assessed as early apoptotic cells at 8.8 uM after 24 hrs by annexin V-FITC/propidium iodide staining based flow cytometry (reference value: 4.44%). The format is functional. In a few lines:
as §3

The test system of series [20] is PC-3. Kind of series: Induction of morphological changes in human PC3 cells assessed as decrease in cell number at 2.4 to 8.8 uM after 24 hrs by phase contrast microscopy. Format: functional, cell-based. Put shortly:
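Cells were exposed to a range of concentrations for 24 h. Cell number and morphology, including detachment from the surface, were assessed by phase-contrast microscopy at 10X magnification.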

In series [21] the test system is PC-3. The experiment in a line: Induction of apoptosis in human PC3 cells assessed as viable cells at 4.8 uM after 24 hrs by annexin V-FITC/propidium iodide staining based flow cytometry (reference value: 92.24%). The following applies: PC-3, 24 h, read-out: Activity. Format: functional. In a few lines:
as §3

Consider `O=C1/C(=C/c2ccccc2F)CN(Cc2cn(Cc3ccc(F)cc3)nn2)C/C1=C\c1ccccc1F`, for which the Activity in the series with MCF7 [1] is 38.9%; with MCF7 [4] it was “Dose-dependent effect”; in the series with MCF7 [6], 25.08%; with MCF7 [7], 2.22%; with MCF7 [8] it was 30.56%; in the series on MCF7 [9] it was “Dose-dependent effect”. In [2], the half-life at 5 ug/ml turned out to be 7.52 min. Also, in the series on MCF7 [3], the inhibition entry was “Active”. Also, the viability at 3 µM with MCF7 [5] was 52.4%.

Turning to `Cc1ccc(/C=C2\CN(Cc3cn(Cc4ccccc4F)nn3)C/C(=C\c3ccc(C)cc3)C2=O)cc1`, the Activity in the series with PC-3 [10] is 32.02%; in the series on PC-3 [11], 67.5%; in the series with PC-3 [12], 23.61%; in the series with PC-3 [13], “Dose-dependent effect”; in the series on PC-3 [15] it was 0.88%; in the series with PC-3 [16], 0.91%. The Activity was 13.02% in the series on PC-3 [17] and 17.54% in the series on PC-3 [19]. Moreover, the outcome in the series on PC-3 [14] and in the series with PC-3 [20] was Active. In addition, the half-life at 8 ug/ml in series [18] is 15.9 min. Moreover, the viability at 4.8 µM in the series on PC-3 [21] came out at 85.3%.
